The source made the active and inactive calls. The rule behind the calls is not given here.

The target of one data set is T1, Thymidylate synthase (Lactobacillus casei, UniProt P00469).
T1 sequence (P00469 whole entry): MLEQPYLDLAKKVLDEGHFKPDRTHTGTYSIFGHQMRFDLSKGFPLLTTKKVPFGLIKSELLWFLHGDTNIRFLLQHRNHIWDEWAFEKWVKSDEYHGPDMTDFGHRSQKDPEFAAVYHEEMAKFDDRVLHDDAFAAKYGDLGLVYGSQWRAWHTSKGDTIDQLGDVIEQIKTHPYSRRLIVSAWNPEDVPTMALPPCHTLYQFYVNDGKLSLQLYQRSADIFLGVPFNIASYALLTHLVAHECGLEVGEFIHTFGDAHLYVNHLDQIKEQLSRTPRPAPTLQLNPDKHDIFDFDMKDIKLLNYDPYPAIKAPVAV
Put plainly: The compound was evaluated for the inhibition of dTMP synthetase from Lactobacillus casei. Further details: species or system Lacticaseibacillus casei. Put shortly:
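dTMP synthetase came from a methotrexate-resistant strain of Lactobacillus casei and was purified. Activity was measured by a reported procedure in standard assay buffer. For time-dependent inactivation, enzyme was preincubated with nucleotide, with or without 0.1 mM CH₂-H₄folate, for up to 2 h. Aliquots were then diluted 10-fold into buffer containing 0.84 mM dUMP and 0.1 mM CH₂-H₄folate, and initial velocity was recorded.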

Data set [1] can be described thus: Compound was tested for cytotoxicity towards (Wild-type and TK-) S49 cells at 0.1 mM; Not cytotoxic. Conditions: mouse, s49, 100 µM. Type of data set: cell-based.
Data set [2] in a line: Effective concentration to inhibit the growth of Wild-type S49 cells. Type of data set: functional, cell-based. Conditions: Mus musculus. Put shortly:
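Growth-inhibition assay run by a previously reported procedure on wild-type S49 cells, with a thymidine kinase-deficient S49/TK⁻ line tested alongside. The 5-alkynyl-2'-deoxyuridine nucleosides were tested up to 0.1 mM. EC₅₀ is the concentration giving half-maximal growth inhibition.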

The species named for the next data set is Mus musculus. The data set is described as follows: Effect on mutant line lacking dThd kinase (S49/TK at 0.1 mM; No effect. The format is functional.
Data set [3] in a line: Compound was tested for cytotoxicity against Wild-type S49 cells. The format is functional, cell-based. Conditions: Mus musculus.

For `O=c1[nH]c(=O)n([C@H]2C[C@H](O)[C@@H](COP(=O)(O)O)O2)cc1C#CCO`, the affinity on Thymidylate synthase, expressed as Ki, was 3 µM.
For the molecule `CCCCC#Cc1cn([C@H]2C[C@H](O)[C@@H](CO)O2)c(=O)[nH]c1=O`, the Cytotoxicity entry in data set [1] is on record as “Non-toxic”.
On the same count and under the same terms, in the case of `O=c1[nH]c(=O)n([C@H]2C[C@H](O)[C@@H](CO)O2)cc1C#CCO` it was “Non-toxic”.
Turning to `C#Cc1cn([C@H]2C[C@H](O)[C@@H](COP(=O)(O)O)O2)c(=O)[nH]c1=O`, the affinity on Thymidylate synthase, expressed as Ki, was 0.1 µM.
Take `O=c1[nH]c(=O)n([C@H]2C[C@H](O)[C@@H](CO)O2)cc1C#Cc1ccccc1`: in data set [1], the Cytotoxicity result was “Non-toxic”.
`C#Cc1cn([C@H]2C[C@H](O)[C@@H](CO)O2)c(=O)[nH]c1=O`: the midpoint of the response in data set [2], the EC50, lay at 0.12 µM. Further, the Effect result in the data set filed under Mus musculus was “inactive”.
With `CCCCC#Cc1cn([C@H]2C[C@H](O)[C@@H](COP(=O)(O)O)O2)c(=O)[nH]c1=O`, the affinity at Thymidylate synthase, expressed as Ki, was 2.6 µM.
The same measure, in the same setting: in the case of `O=c1[nH]c(=O)n([C@H]2C[C@H](O)[C@@H](COP(=O)(O)O)O2)cc1C#Cc1ccccc1` it was 2 µM.
Take `O=c1[nH]c(=O)n([C@H]2C[C@H](O)[C@@H](COP(=O)(O)O)O2)cc1C#CCCO`: on Thymidylate synthase, the affinity, expressed as Ki, was 1.9 µM.
In the case of `O=c1[nH]c(=O)n([C@H]2C[C@H](O)[C@@H](CO)O2)cc1C#CCCO`, in data set [3], a half-maximal effect (EC50) was put at 70 µM. Besides, the Effect entry in the data set filed under Mus musculus was “inactive”.
Turning to `O=c1[nH]c(=O)n([C@H]2C[C@H](O)[C@@H](COP(=O)(O)O)O2)cc1Cl`, the inhibitory constant (Ki) (in general, the dissociation constant of the complex between target and ligand, obtained from inhibition or displacement) at Thymidylate synthase was found to be 0.2 µM.

Values taken from ChEMBL document CHEMBL1121751, “Inhibition of thymidylate synthetase by 5-alkynyl-2'-deoxyuridylates” (J Med Chem, 1981).
